Assay results from ChEMBL document CHEMBL1909611, “Identification and SAR of selective inducible nitric oxide synthase (iNOS) dimerization inhibitors” (Bioorg Med Chem Lett, 2011).
Calls of active or inactive are those of the source. The calls are words filed in the database; no cut-off is given here.

What was measured:
[1] = biological target: T1, Nitric oxide synthase, inducible (Mus musculus) (UniProt P29477); experiment: Inhibition of IFN-gamma/LPS-induced iNOS dimerization in mouse RAW264.7 cells by Western blot analysis; assay type: cell-based
T1 sequence (whole entry): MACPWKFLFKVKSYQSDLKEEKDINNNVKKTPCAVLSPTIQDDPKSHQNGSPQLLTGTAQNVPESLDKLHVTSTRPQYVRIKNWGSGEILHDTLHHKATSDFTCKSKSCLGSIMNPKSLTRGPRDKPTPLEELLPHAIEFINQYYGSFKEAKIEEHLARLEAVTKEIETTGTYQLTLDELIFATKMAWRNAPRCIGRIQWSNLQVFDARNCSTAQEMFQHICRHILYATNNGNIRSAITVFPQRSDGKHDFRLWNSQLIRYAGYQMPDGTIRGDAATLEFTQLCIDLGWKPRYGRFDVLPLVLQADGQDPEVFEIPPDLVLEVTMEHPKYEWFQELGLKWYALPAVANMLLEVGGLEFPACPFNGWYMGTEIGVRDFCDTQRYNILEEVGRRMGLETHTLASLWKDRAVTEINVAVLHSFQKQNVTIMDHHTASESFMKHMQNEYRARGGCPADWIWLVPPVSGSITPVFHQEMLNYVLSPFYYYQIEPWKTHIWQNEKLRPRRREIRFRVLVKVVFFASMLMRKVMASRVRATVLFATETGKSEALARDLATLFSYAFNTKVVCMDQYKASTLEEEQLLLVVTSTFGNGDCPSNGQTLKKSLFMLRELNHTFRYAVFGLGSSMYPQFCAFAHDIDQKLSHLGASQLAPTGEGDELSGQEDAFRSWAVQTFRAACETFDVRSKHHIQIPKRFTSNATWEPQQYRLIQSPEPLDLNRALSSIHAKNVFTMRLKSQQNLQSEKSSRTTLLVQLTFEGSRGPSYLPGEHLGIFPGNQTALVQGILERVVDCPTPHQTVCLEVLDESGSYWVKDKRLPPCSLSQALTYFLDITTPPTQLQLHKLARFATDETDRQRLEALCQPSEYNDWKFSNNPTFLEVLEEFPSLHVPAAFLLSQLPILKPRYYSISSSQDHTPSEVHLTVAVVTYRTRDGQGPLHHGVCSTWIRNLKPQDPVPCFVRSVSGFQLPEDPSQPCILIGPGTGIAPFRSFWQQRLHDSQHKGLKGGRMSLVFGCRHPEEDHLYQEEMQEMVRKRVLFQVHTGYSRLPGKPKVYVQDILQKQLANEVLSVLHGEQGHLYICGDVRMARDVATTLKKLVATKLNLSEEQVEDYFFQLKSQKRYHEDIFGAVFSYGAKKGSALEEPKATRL
In short: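 RAW 264.7 cells seeded at 1.8 × 10⁶ cells/well and incubated 5 h. Then stimulated overnight with murine IFN-γ (100 U/mL final) and LPS (2 µg/mL final) plus 10 µM compound or vehicle (0.1% DMSO final). Lysates protein-normalized, run on 4–20% Tris–glycine gel under low-temperature SDS–PAGE in a cold room. Blotted with mouse anti-iNOS, read by infrared imaging.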

[2] = biological target: T2, Nitric oxide synthase, inducible (Homo sapiens, UniProt P35228); experiment: Inhibition of human iNOS
T2 sequence (P35228 whole entry): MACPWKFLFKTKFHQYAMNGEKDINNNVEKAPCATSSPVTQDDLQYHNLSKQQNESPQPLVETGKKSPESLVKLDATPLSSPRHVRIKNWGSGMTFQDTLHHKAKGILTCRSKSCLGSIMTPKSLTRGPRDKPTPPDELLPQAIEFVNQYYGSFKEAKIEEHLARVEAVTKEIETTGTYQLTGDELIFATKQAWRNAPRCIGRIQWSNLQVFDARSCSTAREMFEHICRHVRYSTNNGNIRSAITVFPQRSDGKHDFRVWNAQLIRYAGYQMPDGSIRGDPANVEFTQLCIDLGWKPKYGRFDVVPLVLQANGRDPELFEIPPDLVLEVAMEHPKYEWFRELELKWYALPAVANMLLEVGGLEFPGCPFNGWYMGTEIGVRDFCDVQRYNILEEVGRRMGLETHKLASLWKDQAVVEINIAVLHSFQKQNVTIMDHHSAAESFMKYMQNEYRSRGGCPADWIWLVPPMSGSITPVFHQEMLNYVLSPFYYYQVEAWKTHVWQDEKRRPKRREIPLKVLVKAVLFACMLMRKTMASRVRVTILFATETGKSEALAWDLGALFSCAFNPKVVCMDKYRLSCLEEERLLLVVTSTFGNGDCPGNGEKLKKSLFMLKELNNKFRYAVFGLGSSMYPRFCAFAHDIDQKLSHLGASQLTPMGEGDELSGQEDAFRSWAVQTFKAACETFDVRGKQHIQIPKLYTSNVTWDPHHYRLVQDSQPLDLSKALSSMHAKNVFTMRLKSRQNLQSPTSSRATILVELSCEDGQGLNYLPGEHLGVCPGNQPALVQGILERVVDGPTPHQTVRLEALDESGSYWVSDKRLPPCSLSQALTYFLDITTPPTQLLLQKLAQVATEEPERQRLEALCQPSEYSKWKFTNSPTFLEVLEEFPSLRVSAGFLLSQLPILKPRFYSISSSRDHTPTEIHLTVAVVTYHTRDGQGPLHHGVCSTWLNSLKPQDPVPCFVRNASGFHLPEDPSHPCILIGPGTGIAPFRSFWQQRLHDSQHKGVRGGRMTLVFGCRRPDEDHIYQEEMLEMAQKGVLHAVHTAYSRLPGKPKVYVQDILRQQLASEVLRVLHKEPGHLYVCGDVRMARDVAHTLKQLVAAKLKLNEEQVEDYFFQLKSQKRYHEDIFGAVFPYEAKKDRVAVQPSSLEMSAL

[3] = biological target: T2, Nitric oxide synthase, inducible; experiment: Inhibition of human iNOS expressed in human HEK293 cells assessed as nitrite accumulation at 100 uM after 18 hrs by 2,3-diaminonapthalene assay; assay type: cell-based
In short: (§1)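 Transiently transfected cells plated at 5e5 cells/ml; compounds added immediately by pin transfer. Incubated 18 h for nitrite accumulation. Fluorescence (ex 360/em 425 nm) read after raising pH with NaOH (0.12 N final). Values are mean of three experiments with SD. At 100 µM, <50% inhibition is reported as >100.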

Nitric oxide synthase 1 [4] = biological target: T3, Nitric oxide synthase 1 (Homo sapiens, UniProt P29475); experiment: Inhibition of human nNOS expressed in HEK293 cells assessed as inhibition ionomycin-induced nitric oxide production at 100 uM incubated for 24 hrs measured after 18 hrs of ionomycin challenge by 2,3-diaminonaphthalene assay; assay type: cell-based
T3 sequence (P29475 whole entry): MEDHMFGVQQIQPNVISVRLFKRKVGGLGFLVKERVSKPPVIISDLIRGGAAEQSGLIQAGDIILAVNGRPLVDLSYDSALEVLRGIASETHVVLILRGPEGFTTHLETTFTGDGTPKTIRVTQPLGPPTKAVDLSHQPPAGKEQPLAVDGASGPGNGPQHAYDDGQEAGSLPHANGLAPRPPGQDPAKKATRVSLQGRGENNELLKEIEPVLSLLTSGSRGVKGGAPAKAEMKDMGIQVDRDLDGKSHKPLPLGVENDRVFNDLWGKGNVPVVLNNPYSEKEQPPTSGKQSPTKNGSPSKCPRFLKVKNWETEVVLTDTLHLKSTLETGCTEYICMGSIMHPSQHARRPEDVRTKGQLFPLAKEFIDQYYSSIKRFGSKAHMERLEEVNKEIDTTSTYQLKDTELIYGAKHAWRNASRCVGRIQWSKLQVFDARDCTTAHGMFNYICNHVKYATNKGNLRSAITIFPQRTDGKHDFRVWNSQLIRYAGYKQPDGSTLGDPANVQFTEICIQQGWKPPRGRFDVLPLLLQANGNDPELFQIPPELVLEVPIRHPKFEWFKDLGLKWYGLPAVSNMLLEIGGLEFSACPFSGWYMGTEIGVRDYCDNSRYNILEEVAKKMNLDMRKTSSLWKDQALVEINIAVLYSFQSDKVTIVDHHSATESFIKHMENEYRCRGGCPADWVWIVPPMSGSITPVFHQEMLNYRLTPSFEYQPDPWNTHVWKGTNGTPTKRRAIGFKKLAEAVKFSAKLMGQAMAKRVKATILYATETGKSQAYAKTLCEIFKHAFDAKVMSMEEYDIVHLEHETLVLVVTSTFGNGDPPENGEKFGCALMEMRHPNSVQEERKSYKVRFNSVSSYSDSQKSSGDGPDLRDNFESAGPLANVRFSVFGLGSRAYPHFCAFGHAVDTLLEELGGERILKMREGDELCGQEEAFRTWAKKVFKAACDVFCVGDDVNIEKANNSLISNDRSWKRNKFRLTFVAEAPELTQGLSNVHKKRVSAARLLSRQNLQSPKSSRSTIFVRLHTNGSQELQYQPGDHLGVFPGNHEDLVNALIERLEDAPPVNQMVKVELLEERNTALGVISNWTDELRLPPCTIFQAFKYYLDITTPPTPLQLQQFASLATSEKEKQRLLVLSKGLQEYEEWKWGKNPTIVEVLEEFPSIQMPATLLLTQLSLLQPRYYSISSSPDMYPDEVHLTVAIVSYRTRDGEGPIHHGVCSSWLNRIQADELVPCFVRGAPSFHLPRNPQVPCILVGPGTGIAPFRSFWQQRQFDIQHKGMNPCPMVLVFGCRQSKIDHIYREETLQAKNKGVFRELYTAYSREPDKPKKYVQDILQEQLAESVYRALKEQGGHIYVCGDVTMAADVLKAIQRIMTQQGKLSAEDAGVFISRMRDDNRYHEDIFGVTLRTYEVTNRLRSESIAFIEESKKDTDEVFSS
In short: as §1, with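 “24” for “18”, “with compound, then activated by ionophore (0.8 µM final).” for “for nitrite accumulation.”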

[5] = biological target: T4, Nitric oxide synthase 3 (Homo sapiens) (UniProt P29474); experiment: Inhibition of human eNOS expressed in HEK293 cells assessed as inhibition A23187-induced nitric oxide production at 100 uM incubated for 24 hrs measured after 18 hrs of A23187 challenge by 2,3-diaminonaphthalene assay; assay type: cell-based
T4 sequence (whole entry): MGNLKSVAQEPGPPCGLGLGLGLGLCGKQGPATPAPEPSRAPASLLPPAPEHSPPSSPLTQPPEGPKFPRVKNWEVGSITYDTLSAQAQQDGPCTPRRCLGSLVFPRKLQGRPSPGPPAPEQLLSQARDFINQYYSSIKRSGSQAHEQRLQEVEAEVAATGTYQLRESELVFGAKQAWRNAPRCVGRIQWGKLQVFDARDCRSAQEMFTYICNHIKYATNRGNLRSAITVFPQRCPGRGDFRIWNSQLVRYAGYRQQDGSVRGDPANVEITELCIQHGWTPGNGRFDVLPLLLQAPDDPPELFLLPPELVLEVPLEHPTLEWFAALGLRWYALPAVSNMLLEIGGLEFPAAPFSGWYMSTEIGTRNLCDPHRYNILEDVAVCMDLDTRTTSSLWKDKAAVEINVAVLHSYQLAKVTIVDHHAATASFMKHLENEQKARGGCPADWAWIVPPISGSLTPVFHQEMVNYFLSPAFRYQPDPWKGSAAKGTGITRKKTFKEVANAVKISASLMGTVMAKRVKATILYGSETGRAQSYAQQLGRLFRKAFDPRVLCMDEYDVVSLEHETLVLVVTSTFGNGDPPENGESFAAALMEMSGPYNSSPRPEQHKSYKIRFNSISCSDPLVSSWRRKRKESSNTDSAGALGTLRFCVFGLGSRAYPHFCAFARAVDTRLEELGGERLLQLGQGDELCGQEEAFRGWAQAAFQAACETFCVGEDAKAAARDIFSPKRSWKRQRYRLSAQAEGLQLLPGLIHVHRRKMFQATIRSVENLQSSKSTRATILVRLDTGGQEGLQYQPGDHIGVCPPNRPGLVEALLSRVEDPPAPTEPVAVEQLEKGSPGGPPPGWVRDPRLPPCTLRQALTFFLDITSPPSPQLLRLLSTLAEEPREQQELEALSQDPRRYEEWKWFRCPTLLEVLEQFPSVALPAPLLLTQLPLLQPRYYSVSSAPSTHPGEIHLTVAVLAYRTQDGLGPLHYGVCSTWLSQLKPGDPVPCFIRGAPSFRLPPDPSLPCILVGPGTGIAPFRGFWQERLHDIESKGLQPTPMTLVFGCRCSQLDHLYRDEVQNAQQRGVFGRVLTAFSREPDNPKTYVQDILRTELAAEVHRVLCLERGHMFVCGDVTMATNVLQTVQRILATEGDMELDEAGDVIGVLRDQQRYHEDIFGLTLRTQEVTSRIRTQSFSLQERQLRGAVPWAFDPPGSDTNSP
In short: as §1, with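 “24” for “18”, “with compound, then activated by ionophore (0.8 µM final).” for “for nitrite accumulation.”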

Nitric oxide synthase 1 [6] = biological target: T3, Nitric oxide synthase 1; experiment: Inhibition of human nNOS expressed in HEK293 cells assessed as inhibition ionomycin-induced nitric oxide production incubated for 24 hrs measured after 18 hrs of ionomycin challenge by 2,3-diaminonaphthalene assay; assay type: cell-based
In short: as §1, with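 “24” for “18”, “with compound, then activated by ionophore (0.8 µM final).” for “for nitrite accumulation.”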

[7] = biological target: T2, Nitric oxide synthase, inducible; experiment: Inhibition of human iNOS expressed in human HEK293 cells assessed as nitrite accumulation after 18 hrs by 2,3-diaminonapthalene assay; assay type: cell-based; in short: as §1
Nitric oxide synthase 3 = biological target: T5, Nitric oxide synthase 3 (Homo sapiens, UniProt P29474); experiment: Inhibition of human eNOS expressed in HEK293 cells assessed as inhibition A23187-induced nitric oxide production incubated for 24 hrs measured after 18 hrs of A23187 challenge by 2,3-diaminonaphthalene assay; assay type: cell-based
T5 sequence (P29474 whole entry): T4 sequence (whole entry)
In short: as §1, with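 “24” for “18”, “with compound, then activated by ionophore (0.8 µM final).” for “for nitrite accumulation.”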

Rattus norvegicus [8] = experiment: Antiinflammatory activity in po dosed Lewis rat endotoxemia model assessed as inhibition of LPS-induced plasma nitrate accumulation after 6 hrs; assay type: functional
Rattus norvegicus [9] = experiment: Antiinflammatory activity in Lewis rat assessed as inhibition of carrageenan-induced edema at 3 to 30 mg/kg, po administered 15 mins before carrageenan challenge measured after 5 hrs; assay type: functional, organism-based
Rattus norvegicus [10] = experiment: Antiinflammatory activity in Lewis rat assessed as inhibition of carrageenan-induced thermal hyperalgesia at 3 to 30 mg/kg, po administered 15 mins before carrageenan challenge measured after 5 hrs; assay type: functional, organism-based
Rattus norvegicus [11] = experiment: Analgesic activity in po dosed Lewis rat post operative brennan model assessed as incison-induced paw weight bearing response after 30 to 120 mins; assay type: functional, organism-based

| Structure (SMILES) | inhibition [1] | IC50 [2] [µM] | inhibition [3] [%] | inhibition (Nitric oxide synthase 1 [4]) [%] | inhibition [5] [%] | EC50 (Nitric oxide synthase 1 [6]) [µM] | EC50 [7] [µM] | EC50 (Nitric oxide synthase 3) [µM] | ED50 (Rattus norvegicus [8]) [mg/kg] | inhibition (Rattus norvegicus [9]) | inhibition (Rattus norvegicus [10]) | Activity (Rattus norvegicus [11]) |
| --- | --- | --- | --- | --- | --- | --- | --- | --- | --- | --- | --- | --- |
| Cc1cc(N(C)CCCNCc2ccc3c(c2)OCO3)nc(-n2ccnc2)n1 | Active | 0.01 |  |  |  |  |  |  |  |  |  |  |
| CN(CCCNCc1ccccc1)c1nc(-n2ccnc2)ns1 | Active | > 100 | < 50 | < 50 | < 50 | > 100 | > 100 | > 100 |  |  |  |  |
| CN(CCCNCc1ccc2c(c1)OCO2)c1nc(-n2ccnc2)ns1 [KD7040] | Active | 0.007 |  |  |  | 17.3 | 0.008 | > 100 |  |  |  |  |
| Cc1cc(N(C)CCCNCc2ccc3c(c2)OCO3)nc(-n2cccc2)n1 | inactive | > 100 |  |  |  |  |  |  |  |  |  |  |
| Cc1cc(C(C)(C)NCCNCc2ccc3c(c2)OCO3)nc(-n2ccnc2)n1 |  |  |  | < 50 | < 50 | > 100 | 2.3 | > 100 | 9.3 | Active | Active | Active |
